Measured values taken from publication PMC3286832 (Nature Communications, 2011).

Legend:
[1] = system: DNA methylation, H3K9 methylation, H3K4 methylation; conditions: ref [4]; cited from earlier work
GLP catalytic SET domain = GLP catalytic SET domain (Homo sapiens, UniProt Q9H9B1); experiment: In vitro methylation assay with GLP catalytic SET domain; assay type: biochemical; conditions: [methyl-3H]AdoMet, SDS–PAGE and fluorography / autoradiogram
Summary of the method: (§1)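 E. coli-expressed hG9a or hGLP SET domain (1.6 μM) was incubated with 13.0 μM substrate (mDnmt3a N-terminal fragments or other GST-tagged proteins) and 2.8 μM [methyl-3H]AdoMet in 20 mM Tris–HCl pH 8.5 at 30 °C for 8 min. Products were resolved by SDS–PAGE and detected by fluorography/autoradiography.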

G9a catalytic SET domain = G9a catalytic SET domain (Homo sapiens, UniProt Q96KQ7); experiment: In vitro methylation assay with G9a catalytic SET domain; assay type: biochemical; conditions: [methyl-3H]AdoMet, 30 °C, 8 min, pH 8.5, SDS–PAGE and fluorography
Chain of G9a catalytic SET domain (Q96KQ7 1038-1155 limits assumed): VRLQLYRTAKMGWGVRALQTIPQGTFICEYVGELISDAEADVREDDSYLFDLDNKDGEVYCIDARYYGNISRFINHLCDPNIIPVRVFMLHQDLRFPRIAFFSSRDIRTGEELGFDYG
Summary of the method: as §1

MPP8 chromodomain = target: T1, MPP8 chromodomain (Homo sapiens, UniProt Q99549); experiment: Co-crystal structure MPP8 chromodomain–hDNMT3AK47me2 peptide; assay type: binding
T1 sequence (Q99549 59-118 limits assumed): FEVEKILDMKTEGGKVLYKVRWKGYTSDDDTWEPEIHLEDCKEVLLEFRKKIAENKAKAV

Chain of GLP catalytic SET domain (Q9H9B1 1126-1243 limits assumed): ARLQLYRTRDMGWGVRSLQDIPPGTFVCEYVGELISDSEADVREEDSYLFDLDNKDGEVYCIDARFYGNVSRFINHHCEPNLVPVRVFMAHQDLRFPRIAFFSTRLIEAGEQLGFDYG

methylation by GLP (GLP catalytic SET domain)	Compound	further results
–	Nc1ncn([C@H]2C[C@H](O)[C@@H](CO)O2)c(=O)n1 [5-aza-2′-deoxycytidine]	effect on DNA, H3K9 and H3K4 methylation [1]: leads to depletion of DNA methylation and of H3K9 methylation, and a corresponding increase in H3K4 methylation
–	YEPSTTARKVGRPGR [hDNMT3AK47me2]	pairwise root-mean-square-deviation to MPP8-H3K9me3 structure (MPP8 chromodomain; 54 pairs of main-chain atoms, vs PDB 3QO2): ~ 0.6 Å; binding mode in MPP8 chromodomain (MPP8 chromodomain; crystal structure (3SVM)): bound in an extended conformation in an acidic cleft of the chromodomain
eliminates methylation	hDNMT3A K47R (residues 1–223): K47R substitution in hDNMT3A N-terminal domain	–
are methylated	hDNMT3A residues 1–94: GST-tagged hDNMT3A N-terminal fragment	–
are methylated	hDNMT3A residues 1–223: GST-tagged hDNMT3A N-terminal fragment	–

Compound	methylation by GLP (GLP catalytic SET domain)	further results
Dnmt3a-N: N-terminal fragment of mouse Dnmt3a (residues 1–274)	methylate the N-terminal fragment of Dnmt3a	methylation by G9a (G9a catalytic SET domain): methylate the N-terminal fragment of Dnmt3a
